Experimental data from paper PMC3330681 (Scientific Reports, 2012).

Columns and labels:
Assay type in all cases: cell-based
[1] = target: T1, GPR35 (Homo sapiens, UniProt Q9HC97); assay: Dynamic mass redistribution; settings: for DMR signal in DMR agonism profiling (in words): doses up to 1 mM
[2] = target: T1, GPR35; assay: Tango β-arrestin translocation gene reporter assay in U2OS-GPR35-bla cells; settings: for Efficacy Tango (maximal response): normalized to maximal response of zaprinast within the same plate
[3] = target: T1, GPR35; assay: Receptor internalization assay; settings: HT-29, 1 hr; 50 μM gentisate, 2 mM L-DOPA, 50 μM DHICA, 500 μM DOPAC, 5 μM reverse T3, 200 μM T4, 50 μM 3-nitrotyrosine
In short: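 HT-29 cells (McCoy's 5a, 10% FBS, 37°C/5% CO2) were seeded on chamber slides at 10,000 cells/well for 24 hrs, then given a test compound at a fixed dose or DMSO vehicle for 1 hr at 37°C. Cells were fixed in 4% formaldehyde, permeabilized, and stained with intracellular-domain anti-GPR35 (1:500, 24 hrs) and an Alexa Fluor 594 secondary. Confocal imaging followed.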

[4] = target: T1, GPR35; assay: DMR antagonist assay: SPB05142 blocking the agonist-induced DMR in HT-29 cells; settings: for DMR of the agonist in the presence of 64 μM SPB05142: HT-29 cells
In short: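 HT-29 cells in McCoy's 5a with 10% FBS were grown overnight to confluence on resonant waveguide biosensor plates, washed into HBSS and equilibrated 1 hr at 26°C. GPR35 antagonist pretreatment lasted 1 hr, then baseline, then agonist at a fixed dose. DMR was recorded for about 1 hr and background-corrected.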

[5] = U2OS-GPR35-bla cells, β-arrestin translocation
[6] = DMR agonism, HT-29 cells, maximal DMR amplitude within 1 hr

T1 sequence (Q9HC97 whole entry): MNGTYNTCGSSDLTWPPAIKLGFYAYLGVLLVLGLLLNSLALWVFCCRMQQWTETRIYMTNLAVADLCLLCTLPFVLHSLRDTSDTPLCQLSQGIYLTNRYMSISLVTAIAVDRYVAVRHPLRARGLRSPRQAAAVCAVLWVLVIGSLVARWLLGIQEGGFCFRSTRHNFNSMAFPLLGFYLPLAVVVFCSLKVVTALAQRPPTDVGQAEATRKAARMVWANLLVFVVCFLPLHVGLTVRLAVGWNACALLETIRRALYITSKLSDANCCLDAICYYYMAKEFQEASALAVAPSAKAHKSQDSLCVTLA

N[C@@H](Cc1cc(I)c(Oc2cc(I)c(O)c(I)c2)c(I)c1)C(=O)O [L-Thyroxine (T4), L-thyroxine, reference compound]
EC50 [1]: > 500 µM
Efficacy DMR (maximal response) ([1]; HT-29 cells): >100 pm
EC50 [2]: > 500 µM
Efficacy Tango (maximal response) ([2]; U2OS-GPR35-bla cells): >20 % Zaprinast

O=C(O)c1cccnc1Nc1cccc(C(F)(F)F)c1 [Niflumic acid, reference compound]
Efficacy DMR (maximal response) ([1]; HT-29 cells): 223±11 pm
Efficacy Tango (maximal response) ([2]; U2OS-GPR35-bla cells): 39 % Zaprinast

N[C@@H](Cc1ccc(O)c(O)c1)C(=O)O [L-DOPA, 3,4-dihydroxy-L-phenylalanine, reference compound]
EC50 [1]: > 500 µM
Efficacy DMR (maximal response) ([1]; HT-29 cells): Off-target
DMR signal in DMR agonism profiling (in words) ([1]; HT-29 cells): did not reach a saturated level up to 1 mM
GPR35 internalization [3]: obvious internalization
EC50 Tango [2, 5]: Inactive

O=C(O)Cc1ccc(O)c(O)c1 [DOPAC, 3,4-Dihydroxyphenylacetic acid]
DMR of the agonist in the presence of 64 μM SPB05142 [4]: residual DMR signal
EC50 [1]: > 500 µM
Efficacy DMR (maximal response) ([1]; HT-29 cells): >200 pm
DMR signal in DMR agonism profiling (in words) ([1]; HT-29 cells): active
GPR35 internalization [3]: obvious internalization
EC50 [2]: 106 ± 7 µM
Efficacy Tango (maximal response) ([2]; U2OS-GPR35-bla cells): 44 % Zaprinast

N[C@@H](Cc1cc(I)c(O)c(I)c1)C(=O)O [3,5-Diiodo-L-tyrosine, 3,5-diiodo-L-tyrosine]
EC50 [1]: 304 ± 45 µM
Efficacy DMR (maximal response) ([1]; HT-29 cells): 254±19 pm
DMR signal in DMR agonism profiling (in words) ([1]; HT-29 cells): clear dose-dependent DMR
EC50 Tango [2, 5]: Inactive

N[C@@H](Cc1ccc(Oc2cc(I)c(O)c(I)c2)c(I)c1)C(=O)O [Reverse T3, 3,3′,5′-triiodothyronine]
EC50 [1]: 5.89 ± 0.39 µM
Efficacy DMR (maximal response) ([1]; HT-29 cells): 276±12 pm
DMR signal in DMR agonism profiling (in words) ([1]; HT-29 cells): clear dose-dependent DMR
GPR35 internalization [3]: obvious internalization
EC50 [2]: 108 ± 9 µM
Activity in Tango β-arrestin translocation assay (in words) ([2]; U2OS-GPR35-bla cells): full agonist
Efficacy Tango (maximal response) ([2]; U2OS-GPR35-bla cells): 108 % Zaprinast

O=C(/C=C/c1ccc(O)c(O)c1)O[C@H](Cc1ccc(O)c(O)c1)C(=O)O [Rosmarinate, rosmarinate]
EC50 [1]: 29.4 ± 2.7 µM
Efficacy DMR (maximal response) ([1]; HT-29 cells): 320±11 pm
DMR signal in DMR agonism profiling (in words) ([1]; HT-29 cells): active
EC50 [2]: 169 ± 17 µM
Efficacy Tango (maximal response) ([2]; U2OS-GPR35-bla cells): 63 % Zaprinast

O=C(O)c1cc2cc(O)c(O)cc2[nH]1 [DHICA, 5,6-dihydroxyindole-2-carboxylic acid]
EC50 [1]: 24.2 ± 2.7 µM
Efficacy DMR (maximal response) ([1]; HT-29 cells): 310±11 pm
DMR signal in DMR agonism profiling (in words) ([1]; HT-29 cells): clear dose-dependent and saturable DMR
GPR35 internalization [3]: obvious internalization
EC50 [2]: 22.9 ± 1.6 µM
Activity in Tango β-arrestin translocation assay (in words) ([2]; U2OS-GPR35-bla cells): robust FRET signal
Efficacy Tango (maximal response) ([2]; U2OS-GPR35-bla cells): 75 % Zaprinast

N[C@@H](Cc1ccc(O)cc1)C(=O)O [L-Tyrosine, L-tyrosine]
EC50 DMR [1, 6]: Inactive
EC50 Tango [2, 5]: Inactive

N[C@@H](Cc1ccc(O)c([N+](=O)[O-])c1)C(=O)O [3-Nitro-L-tyrosine, 3-nitro-L-tyrosine]
EC50 [1]: 142 ± 27 µM
Efficacy DMR (maximal response) ([1]; HT-29 cells): 330±13 pm
DMR signal in DMR agonism profiling (in words) ([1]; HT-29 cells): robust DMR signal
EC50 [2]: > 500 µM
Activity in Tango β-arrestin translocation assay (in words) ([2]; U2OS-GPR35-bla cells): able to result in β-arrestin translocation
Efficacy Tango (maximal response) ([2]; U2OS-GPR35-bla cells): >20 % Zaprinast

NC(Cc1ccccc1)C(=O)O (racemic) [DL-Phenylalanine, DL-phenylalanine]
EC50 DMR [1, 6]: Inactive
EC50 Tango [2, 5]: Inactive

O=C([O-])c1cc(=O)c2c(OCC(O)COc3cccc4oc(C(=O)[O-])cc(=O)c34)cccc2o1.[Na+].[Na+] [Cromolyn disodium, reference compound]
Efficacy DMR (maximal response) ([1]; HT-29 cells): 252±16 pm
EC50 ([1]; read-out: EC50 DMR, DMR agonism, HT-29 cells, maximal DMR amplitude within 1 hr): 0.52 ± 0.04 µM
Efficacy Tango (maximal response) ([2]; U2OS-GPR35-bla cells): 97 % Zaprinast
EC50 ([2]; read-out: EC50 Tango, U2OS-GPR35-bla cells, β-arrestin translocation): 9.67 ± 0.71 µM

O=C([O-])/C=C/C(=O)[O-].[Na+].[Na+] [Sodium fumarate, sodium fumarate]
EC50 DMR [1, 6]: Inactive
EC50 Tango [2, 5]: Inactive

COC(=O)c1cnn(-c2ccc(F)cc2F)c1C=NNC(=S)NC(C)(C)C [SPB05142, methyl-5-[(tert-butylcarbamothioylhydrazinylidene)-methyl]-1-(2,4-difluorophenyl)-pyrazole-4-carboxylate, reference compound]
Inhibition by SPB05142 of the DMR of DOPA ([4]; HT-29, agonist at EC50 to EC80): partially inhibited
Inhibition by SPB05142 of the DMR arising from all other eleven agonists ([4]; HT-29, each agonist at EC50 to EC80): dose-dependently inhibited
IC50 Antagonist (SPB05142 to block the DMR of the agonist) ([4]; against homogentisate, HT-29): No inhibition
DMR signal in DMR agonism profiling (in words) ([1]; HT-29 cells): little or no DMR signal
Activity in Tango β-arrestin translocation assay (in words) ([2]; U2OS-GPR35-bla cells): inactive

COc1cc(CCN)ccc1O [3-Methoxytyramine, 3-methoxytyramine]
EC50 DMR [1, 6]: Inactive
EC50 Tango [2, 5]: Inactive

CCOC(=O)Cc1ccc(O)c(OC)c1 [Ethyl homovanillate, ethyl homovanillate]
EC50 DMR [1, 6]: Inactive

N[C@@H](Cc1ccccc1)C(=O)O [L-Phenylalanine, L-phenylalanine]
EC50 DMR [1, 6]: Inactive
EC50 Tango [2, 5]: Inactive

COc1cc(CC(=O)O)ccc1O [Homovanillic acid, homovanillic acid]
EC50 DMR [1, 6]: Inactive
EC50 Tango [2, 5]: Inactive

CCCOc1ccccc1-c1nc2nn[nH]c2c(=O)[nH]1 [Zaprinast, reference compound]
Efficacy DMR (maximal response) ([1]; HT-29 cells): 250±17 pm
Efficacy Tango (maximal response) ([2]; U2OS-GPR35-bla cells): 100 % Zaprinast

C[C@](N)(Cc1ccc(O)c(O)c1)C(=O)O [α-methyl-L-DOPA, reference compound]
EC50 DMR [1, 6]: Inactive
EC50 Tango [2, 5]: Inactive

O=C(O)c1cc(=O)c2ccccc2[nH]1 [Kynurenic acid, reference compound]
Efficacy DMR (maximal response) ([1]; HT-29 cells): 203±13 pm
EC50 [2]: > 500 µM
Efficacy Tango (maximal response) ([2]; U2OS-GPR35-bla cells): >60 % Zaprinast

N[C@@H](Cc1ccc(O)c(I)c1)C(=O)O [3-Iodo-L-tyrosine, 3-iodo-L-tyrosine]
EC50 [1]: > 500 µM
Efficacy DMR (maximal response) ([1]; HT-29 cells): >50 pm
DMR signal at 1 mM (in words) ([1]; HT-29 cells, 1 mM): small but detectable DMR
EC50 Tango [2, 5]: Inactive

O=C(O)CCc1ccc(O)c(O)c1 [Dihydrocaffeic acid, 3-(3,4-dihydroxyphenyl)propionic acid]
DMR of the agonist in the presence of 64 μM SPB05142 [4]: residual DMR signal
EC50 [1]: 342 ± 41 µM
Efficacy DMR (maximal response) ([1]; HT-29 cells): 293±12 pm
DMR signal in DMR agonism profiling (in words) ([1]; HT-29 cells): active
EC50 [2]: 186 ± 21 µM
Efficacy Tango (maximal response) ([2]; U2OS-GPR35-bla cells): 46 % Zaprinast

NC(Cc1ccc(O)cc1)C(=O)O (racemic) [DL-Tyrosine, DL-tyrosine]
EC50 DMR [1, 6]: Inactive
EC50 Tango [2, 5]: Inactive

O=C(O)Cc1ccc(O)cc1 [4-Hydroxyphenylacetate, 4-hydroxyphenylacetate]
EC50 DMR [1, 6]: Inactive
EC50 Tango [2, 5]: Inactive

OCC(O)c1ccc(O)c(O)c1 (stereo not drawn) [DHPG, 3,4-dihydroxyphenylglycol]
DMR of the agonist in the presence of 64 μM SPB05142 [4]: residual DMR signal
EC50 [1]: 239 ± 37 µM
Efficacy DMR (maximal response) ([1]; HT-29 cells): 310±12 pm
DMR signal in DMR agonism profiling (in words) ([1]; HT-29 cells): active
EC50 [2]: 563 ± 67 µM
Efficacy Tango (maximal response) ([2]; U2OS-GPR35-bla cells): 18 % Zaprinast
